Data from publication PMC4745115 (Nature communications, 2014).

Columns and labels:
BetP [1] = target: T1, BetP (Corynebacterium glutamicum, UniProt P54582, G153D); experiment: tryptophan fluorescence titration, proteoliposomes; assay type: binding
T1 sequence (P54582 1-595 G153D): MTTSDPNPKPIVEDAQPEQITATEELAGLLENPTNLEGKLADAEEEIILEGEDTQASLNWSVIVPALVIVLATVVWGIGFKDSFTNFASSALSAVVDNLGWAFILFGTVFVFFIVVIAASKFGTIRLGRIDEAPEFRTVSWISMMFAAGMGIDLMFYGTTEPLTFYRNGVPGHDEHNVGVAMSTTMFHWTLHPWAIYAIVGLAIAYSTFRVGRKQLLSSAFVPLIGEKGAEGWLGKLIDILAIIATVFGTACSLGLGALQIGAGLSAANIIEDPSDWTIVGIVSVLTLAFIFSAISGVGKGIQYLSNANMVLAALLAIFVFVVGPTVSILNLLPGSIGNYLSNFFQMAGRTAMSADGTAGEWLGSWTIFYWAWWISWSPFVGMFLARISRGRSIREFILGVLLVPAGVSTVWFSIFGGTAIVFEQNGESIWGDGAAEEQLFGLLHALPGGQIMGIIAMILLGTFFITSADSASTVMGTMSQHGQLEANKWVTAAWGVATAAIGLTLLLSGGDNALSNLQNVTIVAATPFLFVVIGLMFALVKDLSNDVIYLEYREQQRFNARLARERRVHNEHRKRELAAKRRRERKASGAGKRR
Method in brief: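 Strep-tagged BetP-G153D was expressed in E. coli, affinity-purified in DDM, and reconstituted into E. coli polar-lipid liposomes (lipid/protein 10:1 w/w, 250 mM KPi pH 7.5), used at 100 μg/ml protein. Substrate was 0.1–16 mM with 100 mM NaCl at pH 7.5, or 0.8–30 mM (pH 5.5) or 0.8–100 mM (pH 7.5) without NaCl. Excitation 295 nm; emission at 340 nm, eight readings averaged. Mean and SD were fitted for the binding constant.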

BetP [2] = target: BetP (Corynebacterium glutamicum, UniProt P54582); experiment: […]-betaine uptake in E. coli MKH13 expressing BetP; assay type: cell-based; conditions: 250 μM [14C]-betaine, NaCl titration, pH 7.5, 800 mOsmol/kg, 37 °C; labelled compound
Sequence of BetP (Corynebacterium glutamicum, UniProt P54582) (P54582 whole entry): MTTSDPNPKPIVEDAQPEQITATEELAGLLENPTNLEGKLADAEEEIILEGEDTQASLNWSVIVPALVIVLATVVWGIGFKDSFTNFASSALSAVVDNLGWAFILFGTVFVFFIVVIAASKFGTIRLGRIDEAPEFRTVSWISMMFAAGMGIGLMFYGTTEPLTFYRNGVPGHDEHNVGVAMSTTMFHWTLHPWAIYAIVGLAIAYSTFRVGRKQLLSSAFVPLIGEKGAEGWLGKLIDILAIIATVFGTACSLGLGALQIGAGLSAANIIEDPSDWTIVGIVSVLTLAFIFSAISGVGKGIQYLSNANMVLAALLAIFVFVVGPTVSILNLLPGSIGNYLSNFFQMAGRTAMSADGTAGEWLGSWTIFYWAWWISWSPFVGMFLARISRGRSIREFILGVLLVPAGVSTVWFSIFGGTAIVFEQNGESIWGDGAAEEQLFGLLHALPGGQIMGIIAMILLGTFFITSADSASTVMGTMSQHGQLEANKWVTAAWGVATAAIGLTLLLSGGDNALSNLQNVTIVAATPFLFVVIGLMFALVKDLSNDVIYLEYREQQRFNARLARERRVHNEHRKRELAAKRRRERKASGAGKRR

C[N+](C)(C)CCO [Choline]
Kd (BetP [1]): 1150 ± 90 µM

C[N+](C)(C)CC(=O)[O-] [[14C]-betaine]
[14C]-betaine uptake in E. coli MKH13 expressing BetP (BetP [2]): cells expressing BetP WT or the mutant N309A
